{"data": "Results collected from several papers", "action": "inhibitor", "SLCO1B3": "Solute carrier organic anion transporter family member 1B3 (SLCO1B3, Homo sapiens, UniProt Q9NPD5)", "SLC2A9": "Solute carrier family 2, facilitated glucose transporter member 9 (SLC2A9, Homo sapiens, UniProt Q9NRM0)", "BLK": "Tyrosine-protein kinase Blk (BLK, Homo sapiens, UniProt P51451)", "P4HB": "Protein disulfide-isomerase (P4HB, Homo sapiens, UniProt P07237)", "VCP": "Transitional endoplasmic reticulum ATPase (VCP, Homo sapiens, UniProt P55072)", "note": "Protocols differ between the studies behind these lines."}
{"SMILES": "COc1cccc2c1C(=O)c1c(O)c3c(c(O)c1C2=O)C[C@@](O)(C(=O)CO)C[C@@H]3O[C@H]1C[C@H](N)[C@H](O)[C@H](C)O1", "target": "SLCO1B3", "assay": "transporter uptake, radiometric", "setting": "2 min", "IC50 [nM]": 7700}
{"SMILES": "COc1ccc(N(Cc2csc(-c3ccc(Br)cc3)n2)C(=O)CCCCCC(=O)NO)cc1", "target": "Histone deacetylase 4 (HDAC4, Homo sapiens, UniProt P56524)", "assay": "enzyme activity", "IC50 [nM]": "> 10000"}
{"SMILES": "CC(=O)O[C@H]1C(=O)[C@@]2(C)[C@H]([C@H](OC(=O)c3ccccc3)[C@]3(O)C[C@H](OC(=O)[C@H](O)[C@@H](NC(=O)c4ccccc4)c4ccccc4)C(C)=C1C3(C)C)[C@]1(OC(C)=O)CO[C@@H]1C[C@@H]2O", "target": "SLCO1B3", "assay": "transporter uptake, radiometric", "setting": "2 min", "IC50 [nM]": 12800}
{"SMILES": "CCc1oc2cc(F)c(F)cc2c1C(=O)c1cc(Br)c(O)c(Br)c1", "target": "SLC2A9", "assay": "transporter uptake", "setting": "oocytes", "IC50 [nM]": 17400}
{"SMILES": "CC#CC(=O)N1CC[C@@H](n2c(=O)n(-c3ccc(Oc4ccccc4)cc3)c3c(N)ncnc32)C1", "target": "BLK", "assay": "enzyme activity", "IC50 [nM]": 793}
{"SMILES": "O=C(OC[C@H]1O[C@@H](OC(=O)c2cc(O)c(O)c(O)c2)[C@H](OC(=O)c2cc(O)c(O)c(O)c2)[C@@H](OC(=O)c2cc(O)c(O)c(O)c2)[C@@H]1OC(=O)c1cc(O)c(O)c(O)c1)c1cc(O)c(O)c(O)c1", "target": "P4HB", "assay": "enzyme activity, fluorescence", "IC50 [nM]": 2900}
{"SMILES": "CC(C)(/C=C(\\C#N)C(=O)N1CCC[C@@H](n2nc(-c3ccc(Oc4ccccc4)cc3F)c3c(N)ncnc32)C1)N1CCN(C2COC2)CC1", "target": "BLK", "assay": "enzyme activity", "IC50 [nM]": 0.376}
{"SMILES": "Cc1cc2c(C(N)=O)cccc2n1-c1nc2c(c(NCc3ccccc3O)n1)CCCN2", "target": "VCP", "assay": "enzyme activity, ADP detection", "IC50 [nM]": 53}
{"SMILES": "CCc1oc2cc(F)ccc2c1C(=O)c1cc(Br)c(O)c(Br)c1", "target": "SLC2A9", "assay": "transporter uptake", "setting": "oocytes", "IC50 [nM]": 30400}
{"SMILES": "CN(Cc1cnc2nc(N)nc(N)c2n1)c1ccc(C(=O)N[C@@H](CCC(=O)O)C(=O)O)cc1", "target": "Solute carrier organic anion transporter family member 1B3 (SLCO1B3, Homo sapiens, UniProt Q9NPD5, M233I)", "assay": "transporter uptake, radiometric", "setting": "2 min", "IC50 [nM]": "> 100000"}
{"SMILES": "CONC(=O)Cc1c(C)n(-c2nc3c(c(NCc4ccccc4)n2)CCCN3)c2ccccc12", "target": "VCP", "assay": "enzyme activity, ADP detection", "IC50 [nM]": 177}
{"SMILES": "Oc1ccc(-c2nc(-c3ccncc3)c(-c3ccc(F)cc3)[nH]2)cc1", "target": "Tau-tubulin kinase 2 (TTBK2, Homo sapiens, UniProt Q6IQ55)", "assay": "enzyme activity", "IC50 [nM]": 3620}
{"SMILES": "Cc1cc2c(C(N)=O)cccc2n1-c1nc2c(c(NCc3ccncc3)n1)CCCN2", "target": "VCP", "assay": "enzyme activity, ADP detection", "IC50 [nM]": 381}
{"SMILES": "Nc1cnccc1Nc1ccc(Cl)c(Cl)c1", "target": "G/T mismatch-specific thymine DNA glycosylase (TDG, Homo sapiens, UniProt Q13569)", "assay": "enzyme activity", "IC50 [nM]": "> 100000"}
{"SMILES": "Cc1cc2c(C(N)=O)cccc2n1-c1nc2c(c(NCc3cccnc3)n1)CCCN2", "target": "VCP", "assay": "enzyme activity, ADP detection", "IC50 [nM]": 115}
{"SMILES": "CC(C)n1c(/C=C/C(O)CC(O)CC(=O)O)c(-c2ccc(F)cc2)c2ccccc21 (stereo not drawn)", "target": "Solute carrier organic anion transporter family member 1B3 (SLCO1B3, Homo sapiens, UniProt Q9NPD5, S112A)", "assay": "transporter uptake, radiometric", "setting": "2 min", "IC50 [nM]": 3080}
{"SMILES": "Cc1cc2c(C(N)=O)cccc2n1-c1nc2c(c(NCc3cccc(O)c3)n1)CCCN2", "target": "VCP", "assay": "enzyme activity, ADP detection", "IC50 [nM]": 14}
{"SMILES": "O=C(O[C@@H]1[C@@H](O)[C@H](Oc2cc(O)c3c(c2)O[C@H](c2ccccc2)CC3=O)O[C@@H]2COC(=O)c3cc(O)c(O)c(O)c3-c3c(cc(O)c(O)c3O)C(=O)O[C@@H]12)c1cc(O)c(O)c(O)c1", "target": "P4HB", "assay": "enzyme activity, fluorescence", "IC50 [nM]": 1500}
